Reference: publication PMC2217204 (The Journal of General Physiology, 2000)
Several values for one entry are separate records, joined by “and”; a condition that tells them apart may be missing. Identical values can stand only once. Like-named read-outs stand apart in the source and are kept apart here.

Tests used:
KACh channel [1] = target: T1, KACh channel (Rattus norvegicus, UniProt P48548+P63251); type: cell-based
T1 sequence (P63251 1-501): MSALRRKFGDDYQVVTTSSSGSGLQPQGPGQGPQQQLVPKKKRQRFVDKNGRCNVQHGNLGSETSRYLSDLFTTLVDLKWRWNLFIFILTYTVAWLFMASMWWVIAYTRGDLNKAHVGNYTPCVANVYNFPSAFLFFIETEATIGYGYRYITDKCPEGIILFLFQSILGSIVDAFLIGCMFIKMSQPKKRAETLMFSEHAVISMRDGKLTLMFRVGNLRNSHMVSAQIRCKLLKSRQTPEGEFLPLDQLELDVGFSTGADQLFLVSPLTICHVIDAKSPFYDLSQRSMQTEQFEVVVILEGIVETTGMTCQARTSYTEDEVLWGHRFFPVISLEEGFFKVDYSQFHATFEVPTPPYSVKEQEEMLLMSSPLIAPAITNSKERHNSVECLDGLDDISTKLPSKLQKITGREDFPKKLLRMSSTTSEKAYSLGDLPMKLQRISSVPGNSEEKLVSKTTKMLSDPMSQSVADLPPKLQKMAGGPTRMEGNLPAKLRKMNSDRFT
T1 sequence (P48548 1-419): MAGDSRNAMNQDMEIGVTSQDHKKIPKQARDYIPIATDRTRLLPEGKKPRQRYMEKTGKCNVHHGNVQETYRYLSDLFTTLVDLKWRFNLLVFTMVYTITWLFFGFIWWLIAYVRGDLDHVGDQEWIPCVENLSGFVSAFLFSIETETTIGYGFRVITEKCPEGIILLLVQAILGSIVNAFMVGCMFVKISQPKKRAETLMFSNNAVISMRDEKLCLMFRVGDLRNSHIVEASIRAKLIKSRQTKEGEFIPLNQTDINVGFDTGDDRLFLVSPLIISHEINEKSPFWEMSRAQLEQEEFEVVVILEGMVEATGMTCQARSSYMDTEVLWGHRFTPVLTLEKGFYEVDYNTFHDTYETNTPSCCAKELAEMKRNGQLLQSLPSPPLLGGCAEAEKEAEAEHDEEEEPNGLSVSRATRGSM
Outline: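 Inside-out patches from cultured newborn-rat atrial cells, 10 μM ACh in pipette, −60 mV, 24–26°C. Channels were activated by 100 μM GTP in the bath, then 4 mM ATP was added, with free Mg2+ held at 0.5 mM. nPo from 1–2 min of recording. Open and closed times came from maximum-likelihood fits of idealized records to schemes with 2–3 closed and two open states, using patches with ≤4 open levels.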

KACh channel [2] = target: T1, KACh channel; type: cell-based; settings: 4 mM ATP with 100 μM GTP in pipette, 10 μM ACh, outside-out
Outline: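 Cultured atrial myocytes from 1-day-old rats; outside-out patches at −60 mV, 24–26°C. Pipette held […] 100 μM GTP, GTP plus 4 mM ATP, or these plus atrial cytosolic fraction (5 mg protein/ml). Symmetrical 140 mM KCl, 0.5 mM MgCl2, 5 mM EGTA, 10 mM HEPES, pH 7.2. nPo from 1–2 min of recording.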

K1 channel = assay: ATP-activated background K1 channel, atrial inside-out patches; type: cell-based, rat
KACh channel [3] = target: T1, KACh channel; assay: βγ-activated KACh channels, atrial inside-out patches; type: cell-based
Outline: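 Atrial inside-out patches at −60 mV in 140 mM KCl, pH 7.2, 24–26°C. Channels were activated by purified bovine βγ subunit applied to the cytoplasmic face. Linoleic or arachidonic acid (2 μM, sonicated into bath solution) was applied first, then 4 mM ATP was added. nPo was compared before and after ATP.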

KATP channel = KATP channel (Rattus norvegicus, UniProt P70673); assay: KATP channel, inside-out patches from adult rat ventricular cells; type: cell-based
KATP channel, sequence (P70673 whole entry): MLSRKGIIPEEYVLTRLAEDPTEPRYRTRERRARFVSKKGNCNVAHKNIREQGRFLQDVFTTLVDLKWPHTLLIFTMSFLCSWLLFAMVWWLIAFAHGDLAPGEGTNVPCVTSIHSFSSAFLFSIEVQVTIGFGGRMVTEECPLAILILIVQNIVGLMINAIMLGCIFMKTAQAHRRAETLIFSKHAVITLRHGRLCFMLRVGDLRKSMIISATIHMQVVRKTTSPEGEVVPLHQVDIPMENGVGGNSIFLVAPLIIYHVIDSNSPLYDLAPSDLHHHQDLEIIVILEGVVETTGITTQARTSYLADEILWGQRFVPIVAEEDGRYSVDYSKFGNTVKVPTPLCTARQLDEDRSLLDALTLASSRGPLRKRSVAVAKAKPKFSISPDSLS
KATP channel, sequence (Q63563 whole entry partner): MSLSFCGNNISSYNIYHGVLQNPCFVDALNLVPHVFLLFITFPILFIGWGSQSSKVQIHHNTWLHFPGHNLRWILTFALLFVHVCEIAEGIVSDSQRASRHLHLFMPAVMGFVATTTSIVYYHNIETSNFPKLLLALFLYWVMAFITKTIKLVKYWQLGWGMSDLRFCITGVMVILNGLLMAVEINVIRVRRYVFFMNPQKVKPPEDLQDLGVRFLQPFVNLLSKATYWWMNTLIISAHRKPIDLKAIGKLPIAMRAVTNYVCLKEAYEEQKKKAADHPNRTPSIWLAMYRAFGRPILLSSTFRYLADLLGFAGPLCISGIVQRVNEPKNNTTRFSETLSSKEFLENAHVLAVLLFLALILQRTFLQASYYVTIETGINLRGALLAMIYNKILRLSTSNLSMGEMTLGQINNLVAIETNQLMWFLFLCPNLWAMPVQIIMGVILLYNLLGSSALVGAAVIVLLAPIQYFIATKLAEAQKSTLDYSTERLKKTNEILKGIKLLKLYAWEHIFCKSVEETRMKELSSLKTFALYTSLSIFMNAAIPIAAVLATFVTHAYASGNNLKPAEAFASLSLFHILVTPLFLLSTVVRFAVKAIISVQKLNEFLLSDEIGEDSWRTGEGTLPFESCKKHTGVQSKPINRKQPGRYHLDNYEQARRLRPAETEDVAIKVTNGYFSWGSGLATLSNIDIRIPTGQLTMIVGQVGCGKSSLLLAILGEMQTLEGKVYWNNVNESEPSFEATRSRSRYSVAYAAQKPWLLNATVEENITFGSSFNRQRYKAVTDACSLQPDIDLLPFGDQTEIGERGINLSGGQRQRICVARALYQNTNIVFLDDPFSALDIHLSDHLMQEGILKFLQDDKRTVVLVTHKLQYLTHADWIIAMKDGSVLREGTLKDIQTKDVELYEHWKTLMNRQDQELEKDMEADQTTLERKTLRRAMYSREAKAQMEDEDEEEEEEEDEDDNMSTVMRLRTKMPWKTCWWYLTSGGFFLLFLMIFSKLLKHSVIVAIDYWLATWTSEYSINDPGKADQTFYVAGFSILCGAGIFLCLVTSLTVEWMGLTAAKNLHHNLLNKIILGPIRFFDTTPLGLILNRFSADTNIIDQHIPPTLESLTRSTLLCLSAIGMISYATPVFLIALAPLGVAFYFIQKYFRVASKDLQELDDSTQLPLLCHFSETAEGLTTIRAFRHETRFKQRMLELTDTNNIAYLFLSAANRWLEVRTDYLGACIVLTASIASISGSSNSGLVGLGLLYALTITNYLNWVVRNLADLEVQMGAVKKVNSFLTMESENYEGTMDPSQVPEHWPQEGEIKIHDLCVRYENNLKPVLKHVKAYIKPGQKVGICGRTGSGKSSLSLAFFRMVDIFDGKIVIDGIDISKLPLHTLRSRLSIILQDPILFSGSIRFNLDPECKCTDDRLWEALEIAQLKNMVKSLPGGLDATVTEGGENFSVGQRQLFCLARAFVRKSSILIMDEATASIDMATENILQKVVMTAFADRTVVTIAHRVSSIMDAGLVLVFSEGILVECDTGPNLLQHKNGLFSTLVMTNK
Outline: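 KATP channels that appeared on forming inside-out patches were tested with 5 μM arachidonic acid on the cytoplasmic side. In some patches channels were first allowed to run down, then briefly exposed to 3 mM ATP to reactivate them before fatty acid was applied. Recordings were at 24–26°C; 2 μM was also tested (n = 3).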

GIRK1/4 = assay: ATP-dependent gating of GIRK1/4 expressed in Xenopus oocytes, βγ-activated; type: cell-based; settings: βγ 50 nM
Outline: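 Xenopus oocytes injected with GIRK1 and GIRK4 cRNA (~0.5 ng/nl) and kept ~2 d at 19°C in Barth's solution. Vitelline membrane was removed before patching. Inside-out patches in 140 mM KCl, pH 7.2. Channel activity and open-time kinetics were assessed with ATP and fatty acid on the cytoplasmic side.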

KACh channel [4] = target: T1, KACh channel; type: cell-based; settings: for inhibition of ATP-dependent gating, extracellular application: 5 μM in the pipette solution (extracellular), after 5 min, n = 4 each; for Hill coefficient of inhibition: ATP-modified KACh channels, inside-out; for reversal of inhibition of ATP-dependent gating: fatty acid–free albumin 50 μg/ml
KACh channel [5] = target: T1, KACh channel; settings: cited from earlier work; for effect on KACh channel activity: physiological concentrations, ref Hong et al. 1996
KACh channel [6] = target: T1, KACh channel; type: cell-based; settings: for effect on PIP2-dependent gating of KACh channel: 2 μM fatty acid applied with 30 μM PIP2; for τo1: 100 μM phospholipid, inside-out, n = 3
[7] = target: T2, KACh channels in hippocampal pyramidal neurons (Rattus norvegicus, UniProt P48550+P63251); assay: ATP-dependent gating of KACh channel in hippocampal neurons, 5-HT as agonist; type: cell-based; settings: 2 μM with 100 μM GTP and 4 mM ATP, 10 μM 5-HT in pipette
T2 sequence (P63251 1-501): T1 sequence (P63251 1-501)
T2 sequence (P48550 1-425): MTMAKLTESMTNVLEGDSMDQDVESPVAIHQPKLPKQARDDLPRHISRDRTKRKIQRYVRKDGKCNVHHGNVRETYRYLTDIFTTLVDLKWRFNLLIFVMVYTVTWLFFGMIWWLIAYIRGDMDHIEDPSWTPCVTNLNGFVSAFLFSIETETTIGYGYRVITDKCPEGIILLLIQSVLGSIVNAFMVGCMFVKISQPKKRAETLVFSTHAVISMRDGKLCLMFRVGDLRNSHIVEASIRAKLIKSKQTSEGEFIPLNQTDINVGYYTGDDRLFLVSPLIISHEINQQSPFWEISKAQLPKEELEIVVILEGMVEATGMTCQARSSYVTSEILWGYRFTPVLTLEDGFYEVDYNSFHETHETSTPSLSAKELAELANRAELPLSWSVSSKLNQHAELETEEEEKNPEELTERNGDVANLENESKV
Outline: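 Pyramidal neurons from the CA3 region of adult rat hippocampus. Slices ~500 μm thick were digested in 0.33 mg/ml trypsin at 30°C, then in DNase I, triturated, and settled onto coverslips. Inside-out patches were activated by 100 μM GTP, then 4 mM ATP was added. Open states were assessed from duration histograms and kinetic-scheme fits with one or two open states.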

[8] = K 1/2 (effect on ATP-dependent gating of KACh channel), atrial inside-out patches, 100 μM GTP and 4 mM ATP, lipid 0.1, 1, 3, 10 and 30 μM, n = 3 each
[9] = atrial inside-out patches, 100 μM GTP and 4 mM ATP, lipid 0.1, 1, 3, 10 and 30 μM, n = 3 each

## Nc1ncnc2c1ncn2[C@@H]1O[C@H](COP(=O)(O)OP(=O)(O)OP(=O)(O)O)[C@@H](O)[C@H]1O [ATP]
KACh channel [1]; 4 mM ATP added to GTP, inside-out patches
  increase in nPo: approximately fivefold increase
KACh channel [1]; 4 mM ATP, inside-out patches
  mean closed time of long closings (C1): 62 ms
KACh channel [1]; n = 3
  Hill coefficient of [ATP]–nPo relationship: 1.9 ± 0.2
KACh channel [2]
  channel activity (nPo) with ATP versus without: approximately fivefold higher
K1 channel; 4 mM ATP in bath, inside-out atrial patch
  activation of K1 channel: quickly activated

## CCCCC/C=C\C/C=C\C/C=C\C/C=C\CCCC(=O)O [Arachidonic acid [20:4 (n-6)], Arachidonic acid]
KACh channel [3]
  IC50: 1500 nM
KATP channel; 5 μM AA with PIP2 present, listed as AA
  KATP channel inhibition in the presence of PIP2: ineffective
KATP channel; brief exposure to 3 mM ATP, n = 4, listed as AA
  inhibition of KATP channels reactivated by ATP after rundown: quick inhibition
KATP channel; read-out: inhibition of KATP channel activity
  inhibition at 2 µM: 62 ± 12%
GIRK1/4
  effect on ATP-induced changes in GIRK1/4 channel kinetics: blocked
KACh channel [4]; 2 μM AA with GTP and 4 mM ATP, atrial patch also containing K1 channel
  KACh open time constant after fatty acid: 1.0 ± 0.1 ms
KACh channel [4]
  inhibition of ATP-dependent gating, extracellular application: did not inhibit
  Hill coefficient of inhibition: ~2
KACh channel [4]; [8]
  IC50: 1700 ± 200 nM
KACh channel [4]; channel activity at different membrane potentials (Fig. 10 B)
  voltage dependence of the effect: voltage-insensitive
K1 channel; 2 or 5 μM AA, ATP-activated, n = 3 each, listed as AA
  effect on K1 channel: no effect

## [Ca+2] [Ca^2+]
KACh channel [5]; at concentrations above 30 μM, ref Kim 1991
  effect on open time constant of the KACh channel: decreased
KACh channel [5]
  effect on KACh channel activity: no significant effect

## CCCCC/C=C\C/C=C\CCCCCCCC(=O)O [Linoleic acid [18:2 (n-6)], Linoleic acid]
KACh channel [6]
  effect on PIP2-dependent gating of KACh channel: inhibited
KACh channel [3]; βγ-activated channels exposed to 2 μM fatty acid first, n = 5
  increase in channel activity on further addition of 4 mM ATP: 1.3 ± 0.1 fold
KATP channel; 5 μM, during channel rundown
  inhibition of KATP channel activity: near maximal inhibition
[7]
  open time constant (one open state): 1.0 ± 0.1 ms
KACh channel [4]
  inhibition of ATP-dependent gating, extracellular application: did not inhibit
  Hill coefficient of inhibition: ~2
KACh channel [4]; [8]
  IC50: 1200 ± 200 nM
KACh channel [4]; K 1/2 for inhibition, pipette solution 70 mM K+, n = 3
  IC50: 1600 ± 400 nM
KACh channel [4]; K 1/2 for inhibition, pipette solution 140 mM K+, n = 3
  IC50: 1500 ± 300 nM
KACh channel [4]; K 1/2 for inhibition, pipette solution 210 mM K+, n = 3
  IC50: 1700 ± 400 nM
K1 channel; linoleic acid 2 μM (n = 3), cytosolic fraction 5 mg protein/ml (n = 2), lipid fraction (n = 2)
  influence on K1 channel kinetics: failed to significantly influence

## CCCCCCCC/C=C\CCCCCCCC(=O)O [Oleic acid [18:1 (n-9)], Oleic acid]
KACh channel [6]
  effect on PIP2-dependent gating of KACh channel: inhibited
KACh channel [4]
  inhibition of ATP-dependent gating, extracellular application: did not inhibit
  Hill coefficient of inhibition: ~2
KACh channel [4]; [8]
  IC50: 1500 ± 200 nM
KACh channel [4]; read-out: partial inhibition of ATP-dependent gating, extracellular application
  inhibition at 50 µM: 65 ± 6%
KACh channel [4]; room temperature or 37°C for 30 min
  inhibitory potency after incubation: reduced their inhibitory potency significantly

## Nc1nc2c(ncn2[C@@H]2O[C@@H]3COP(=O)(O)O[C@H]3[C@H]2O)c(=O)[nH]1 [cGMP]
KACh channel [5]
  effect on KACh channel activity: no significant effect

## O=P(O)(O)O[C@@H]1[C@H](O)[C@H](O)[C@@H](OP(=O)(O)O)[C@H](OP(=O)(O)O)[C@H]1O [inositol trisphosphate]
KACh channel [5]
  effect on KACh channel activity: no significant effect

## CC/C=C\C/C=C\C/C=C\CCCCCCCC(=O)O [α-linolenic acid [18:3 (n-3)], α-linolenic acid]
KACh channel [4]; read-out: K 1/2 (effect on ATP-dependent gating of KACh channel), atrial inside-out patches, 100 μM GTP and 4 mM ATP, lipid 0.1, 1, 3, 10 and 30 μM, n = 3 each
  IC50: 6200 ± 800 nM

## Lysophosphatidylethanolamine
KACh channel [4]; [9]
  K 1/2 (effect on ATP-dependent gating of KACh channel): No effect

## Phosphatidylserine
KACh channel [4]; [9]
  K 1/2 (effect on ATP-dependent gating of KACh channel): No effect

## albumin: fatty acid–free bovine serum albumin
KACh channel [4]
  reversal of inhibition of ATP-dependent gating: almost complete reversal
KACh channel [4]; listed as fatty acid-free albumin
  reversal of inhibition of ATP-dependent gating: completely remove

## phosphatidylcholine
KACh channel [6]
  τo1: 2.5 ± 0.6 ms

## phosphatidylethanolamine
KACh channel [6]
  τo1: 2.8 ± 0.5 ms

## phosphatidylinositol-4,5-bisphosphate [PIP2]
KACh channel [6]; 30 μM PIP2 after GTPγS (100 μM) activation
  open time constant of second open state: 2.6 ± 0.3 ms and 2.6 ms
KACh channel [6]; 30 μM PIP2 after GTPγS activation
  increase in channel activity: approximately twofold increase
KATP channel; PIP2 applied soon after patch excision
  effect on rundown of KATP channels: prevented rundown
